Compounds with a hit are over-represented: about 4.3% of the library has one in this group of screens.
B2AR ag: beta2AR agonists driving receptor internalization, primary screen, cell-based, FAP fluorogen, flow cytometry | Beta-2 adrenergic receptor (Homo sapiens), P07550 | response, % (concentration not given with the values) | AID 504454, 2011 | 0.43% of 340,000 active | Am2.2-beta2AR cells;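 active = response above a set limit, near 3 SD of response in nonfluorescent compounds, cut at about 42% in these data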
HTR2A ag: mouse Htr2a agonists via beta-arrestin recruitment, primary screen, cell-based, luminescence; 5-hydroxytryptamine receptor 2A (Mus musculus), P35363; CHO-K1 mHTR2A beta-arrestin complementation; percent of 30 µM serotonin response; activation, % at 7.6 µM; 0.66% of 360,000 active;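 active = activation above a run cutoff, the mean activation of all tested compounds plus 3 SD, cut at about 14% in these data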
TAAR1 antagonist: human TAAR1 antagonists, primary screen, Fluo-8 calcium fluorescence, CHO RD-HGA16 cells; inhibition, % at 3 µM; 1.5% of 360,000 active; Trace amine-associated receptor 1 (Homo sapiens), Q96RJ0; antagonist;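 active = inhibition above a per-plate cutoff, the mean inhibition of test compounds on that plate plus 3 SD, cut at about 49% in these data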
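Assay system: CHO-derived RD-HGA16 cells stably expressing human TAAR1 plus Gα16. Timing: 140 s kinetic read after compound, 140 s after agonist. Technique: kinetic Fluo-8 calcium fluorescence measurement. Measure: % inhibition of agonist calcium response.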
MC4R ag barr: MC4R agonists recruiting beta-arrestin, primary screen, cell-based, luminescence, agonist arm of biased-ligand search | Melanocortin receptor 4 (Homo sapiens), P32245 | U2OS MC4R beta-arrestin complementation; percent of melanotan II response, DMSO zero | activation, % at 8.9 µM | 0.98% of 360,000 active;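 active = activation above a per-plate cutoff, the mean activation of sample wells on that plate plus 3 SD, cut at about 8% in these data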
Target sequence (P32245 whole entry, looked up): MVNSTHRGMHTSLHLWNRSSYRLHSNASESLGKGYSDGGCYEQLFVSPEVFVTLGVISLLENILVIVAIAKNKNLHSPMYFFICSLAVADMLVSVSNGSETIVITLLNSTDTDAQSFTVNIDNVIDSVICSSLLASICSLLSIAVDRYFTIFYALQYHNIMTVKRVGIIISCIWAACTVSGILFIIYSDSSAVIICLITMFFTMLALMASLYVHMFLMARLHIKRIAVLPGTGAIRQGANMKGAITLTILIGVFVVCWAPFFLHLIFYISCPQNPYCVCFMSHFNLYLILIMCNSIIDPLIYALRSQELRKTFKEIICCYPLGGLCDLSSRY
MC4R antagonist: MC4R antagonists of cAMP signaling, primary screen, cell-based, TR-FRET, antagonist arm of biased-ligand search. inhibition, % at 6.5 µM. 0.48% of 360,000 active. AID 540295, 2011. Melanocortin receptor 4 (Homo sapiens), P32245. MC4R-expressing cells, MTII-stimulated cAMP, LANCE TR-FRET;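 active = inhibition above its plate's cutoff, the mean of tested wells on that plate plus 3 SD, cut at about 29% in these data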
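System – human MC4R-expressing U2OS cells · Also added – Melanotan II · Dosing – one concentration, 6.5 µM nominal · Timing – 30-min compound, 1-h challenge, 1-h detection, room temperature · Measured by – Eu-cAMP/anti-cAMP TR-FRET, emission 671 nm · Replicates – singlicate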
TAAR1 ag: human TAAR1 agonists, primary screen, Fluo-8 calcium fluorescence, CHO RD-HGA16 cells | Trace amine-associated receptor 1 (Homo sapiens), Q96RJ0 | vehicle wells 0%, saturating PEA agonist 100% | activation, % at 3 µM | 0.99% of 360,000 active | AID 624467, 2012;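 active = activation above the mean activation of all test compounds in the run plus 3 SD, cut at about 38% in these data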
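Signal – calcium-sensitive Fluo-8 signal, excitation 470-495, emission 515-575 nm · System – RD-HGA16 (CHO) cells co-expressing Gα16 and hTAAR1 · Incubation – 17-24 h seeding, 75 min 37 °C dye, 30 min RT · Compound dosing – 3 µM single concentration · Repeats – no replicates (n 1)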
MC4R barr ag: MC4R beta-arrestin agonists, retest, confirmation, cell-based, luminescence, U2OS; U2OS MC4R beta-arrestin recruitment; scaled DMSO 0%, Melanotan II 100%; shares compounds with MC4R ag barr; AID 602192, 2012; activation, % at 8.9 µM; 31% of 2,400 active;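 active = mean activation across replicates above the hit cutoff set in the earlier primary screen, cut at about 8% in these data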
MOR DOR agonist: agonists of MOR-DOR heterodimerization, counter-screen for MC4R biased agonist project, cell-based, luminescence; shares compounds with MC4R ag barr; U2OS PathHunter beta-arrestin, beta-gal luminescence; percent of deltorphin B response, DMSO zero; activation, % at 9.2 µM; 5.8% of 2,400 active;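 active = mean activation across replicates exceeds the hit threshold derived in the earlier primary screen, cut at about 18% in these data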
Large screens that a line does not name were inactive (follow-up assays come after a bar, where shown).

Oc1ccc(/C=N/N2CCN(C3c4ccccc4-c4ccccc43)CC2)cc1O	MC4R ag barr 28 | MC4R barr ag 13 | MOR DOR agonist inactive
O=C(CSc1nnc(COc2ccc(Cl)cc2)n1Cc1ccco1)c1ccccc1F	MC4R ag barr 22.1 | MC4R barr ag inactive | MOR DOR agonist inactive
COc1ccc(-c2sc3cc4c(cc3c2C#CC2(N)CCCCC2)OCO4)cc1	MC4R ag barr 16.1 | MC4R barr ag inactive | MOR DOR agonist inactive
COCCn1c(SCC(=O)Nc2ccc(NC(=O)c3ccco3)c(OC)c2)nc2ccccc2c1=O	MC4R ag barr 27 | MC4R barr ag inactive | MOR DOR agonist inactive
COc1ccc2oc(C(=O)Nc3ccccn3)c(C)c2c1	none
CC1CC(C)(C)CC2(C1)NC(=O)N(CC(=O)N1CCN(Cc3ccc(C#N)cc3)CC1)C2=O (centres undefined)	none
CCCCN1C2CCCC1CC(NC(=O)c1cccc(OC)c1)C2 (centres undefined)	none
O=C(Cc1ccccc1F)Nc1cccc(S(=O)(=O)N2CCOCC2)c1	none
O=C(NC1CCN(CC(=O)N(c2ccccc2)c2ccccc2)CC1)c1ccc([N+](=O)[O-])cc1	none
C[C@H]1CN([C@@H](C)CO)C(=O)c2cc(Br)cnc2O[C@H]1CN(C)C(=O)c1ccc2c(c1)OCO2	none (no result: B2AR ag)
CCCc1ccc(Oc2coc3cc(OCC(=O)Nc4ccccc4C)ccc3c2=O)cc1	MC4R ag barr 22 | MC4R barr ag 15 | MOR DOR agonist inactive
CC(C)CN(C(=O)COC(=O)CNC(=O)c1ccccc1)c1c(N)n(Cc2ccccc2)c(=O)[nH]c1=O	none
O=C(NC(=S)Nc1ccccc1)c1cncc(C#Cc2ccccc2)c1	MC4R ag barr 14 | MC4R barr ag inactive | MOR DOR agonist inactive
Cc1ccc2nc(Nc3ccc4[nH]c(=O)[nH]c4c3)c(-n3nc(C)cc3C)nc2c1	MC4R ag barr 34.2 | MC4R barr ag 28.6 | MOR DOR agonist inactive
Cc1ccccc1OCC(=O)Nc1cccc2nsnc12	MC4R ag barr 10.8 | MC4R barr ag inactive | MOR DOR agonist inactive
S=C(NCCCCN(Cc1ccc(Cl)cc1)c1ccc(Br)cn1)NCCCc1cnc[nH]1	MC4R ag barr 10.3, TAAR1 ag 38.0 (no result: B2AR ag) | MC4R barr ag 10.7 | MOR DOR agonist inactive
Cc1ccc(CNC(=O)Cn2c(=O)c3sccc3n(Cc3ccc([N+](=O)[O-])cc3)c2=O)cc1	MC4R ag barr 14 | MC4R barr ag inactive | MOR DOR agonist inactive
CSc1nc(S(C)(=O)=O)nc2[nH]c(=O)[nH]c12	none
COc1cc(/C=N/Nc2ccccc2[N+](=O)[O-])cc(OC)c1O	MC4R ag barr 10.0 | MC4R barr ag inactive | MOR DOR agonist inactive
COc1ccccc1CNC(=O)c1cccnc1	none
OC(c1cc(F)cc(Cl)c1)c1ncc(-c2ccc(Cl)cc2)[nH]1 (centres undefined)	MC4R ag barr 9.8 (no result: B2AR ag) | MC4R barr ag inactive | MOR DOR agonist inactive
FC(F)(F)c1cc(Cl)c2nc(-c3ccccc3)c(Cc3ccccc3)n2c1	none (no result: B2AR ag, MC4R ag barr, MC4R antagonist)
C/C(=C\c1ccco1)C1C(C#N)=C(N)Oc2n[nH]c(-c3ccc(C)cc3)c21 (centres undefined)	MC4R ag barr 15.6 | MC4R barr ag 23.4 | MOR DOR agonist inactive
COCCN1Cc2cc(C(=O)OC)c3c(c2C1=O)c1cc(OC)ccc1n3S(C)(=O)=O	none (no result: B2AR ag, HTR2A ag, MC4R ag barr, MC4R antagonist)
O=C(CNCCC1=CCCCC1)Nc1ccc(N2CCCCCC2)cc1	MC4R ag barr 13.2 | MC4R barr ag 9.4 | MOR DOR agonist inactive
